An excerpt weighted towards active compounds, which were near 2.9% of everything screened.
PGC1a acetyl inh = modulators of PGC1a acetylation. 0.17% of 350,000 active. U2OS PGC1a acetylation, AlphaScreen anti-acetyl-lysine; with virally co-expressed GCN5 acetyltransferase. inhibition, % at 15.6 µM;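 active means every replicate shows inhibition of at least 40%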;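 further: 0% = neutral control wells and 100% = positive control wells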
DENV2 CPE = protects cells from dengue virus 2 cytopathic effect; CPE inhibition, % at 9.99 µM; 1.7% of 350,000 active; DENV2-infected cells, cytopathic effect rescue, plate reader; AID 651640; in the data active means CPE inhibition above about 20%, passing the limit was not always enough; tested in BHK-21 cells;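 further: 0% = median of neutral control wells and 100% = median of positive control wells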
C2C12 statin = suppressors of simvastatin-induced myotoxicity in C2C12 myotubes; rescue of ATP level, % at 7.49 µM; 0.78% of 330,000 active; AID 602340; ATP luminescence, 48 h; scaled: DMSO 0, geranylgeraniol control 100;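 active means mean ATP rescue above about 67%, or every replicate alone reaching that limit, limit read from the data, passing the limit was not always enough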;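 further: myotubes were challenged with 10 µM simvastatin during compound exposure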
SIRT5 inh = blocks human SIRT5 desuccinylation of peptide | Purified SirT5, succinyl-peptide AMC, trypsin-coupled fluorescence | 1.1% of 330,000 active | inhibition, % at 15 µM; in the data active means inhibition above about 15%
Target sequence (Q9NXA8 whole entry, looked up): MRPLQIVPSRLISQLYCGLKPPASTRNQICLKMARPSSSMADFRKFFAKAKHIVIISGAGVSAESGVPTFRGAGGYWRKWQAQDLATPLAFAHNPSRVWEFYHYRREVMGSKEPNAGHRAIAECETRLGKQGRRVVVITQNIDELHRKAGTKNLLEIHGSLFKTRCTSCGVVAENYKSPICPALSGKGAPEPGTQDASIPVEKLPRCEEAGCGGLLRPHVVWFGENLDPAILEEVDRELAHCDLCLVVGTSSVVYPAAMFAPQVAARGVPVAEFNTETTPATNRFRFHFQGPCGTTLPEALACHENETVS
S100A4 MyoIIA = S100A4-myosin IIA interaction inhibition. P26447. S100A4/TAMRA-MyoIIA peptide fluorescence polarization. inhibition, % at 10.7 µM. 0.14% of 360,000 active. AID 652163;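 active means mean inhibition of at least 70% across replicates, with every replicate also reaching that level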
Target sequence (P26447 whole entry, looked up): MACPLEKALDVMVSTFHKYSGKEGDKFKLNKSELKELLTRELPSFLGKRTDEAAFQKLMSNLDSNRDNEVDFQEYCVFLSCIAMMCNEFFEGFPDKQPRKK
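System – human S100A4 monomer protein, biochemical binding assay · Buffer or medium – Calcium-containing HEPES buffer, pH 7.2 · Timing – 5 min between mix addition and reading · Also added – TAMRA-labelled myosin IIA heavy-chain peptide probe, 5 nM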
Active calls of the source: *; ! = a repeat was not active.

For CO[C@@H]1CN(C)C(=O)c2ccc(NC(=O)Nc3cccc(F)c3)cc2OC[C@@H](C)N(C)C[C@@H]1C the results were DENV2 CPE -6, C2C12 statin -8, SIRT5 inh 7 and S100A4 MyoIIA -11.
`COCCNC(=O)c1ccc(CS(=O)(=O)c2cccc(C(F)(F)F)c2)o1` gave PGC1a acetyl inh 5, DENV2 CPE 8, C2C12 statin -2, SIRT5 inh -4 and S100A4 MyoIIA -2.
O=C(Nc1ccccc1C(F)(F)F)N1CCC(N2CCCCC2)CC1 was read as PGC1a acetyl inh 9 and C2C12 statin 2.
Screening CC1OC(CC(=O)O)CC2=C1C(=O)c1c(O)cccc1C2=O (centres undefined) returned PGC1a acetyl inh 75*, DENV2 CPE -11, SIRT5 inh -1 and S100A4 MyoIIA -3.
For C[C@H](CO)N1C[C@H](C)[C@H](CN(C)S(=O)(=O)c2ccccc2)OCc2cnnn2CCCC1=O the results were PGC1a acetyl inh -10, DENV2 CPE 28*!, C2C12 statin 7, SIRT5 inh -2 and S100A4 MyoIIA -4.
Cc1noc(C)c1NC(=O)Nc1ccc2c(c1)CC(=O)N([C@@H](C)CO)C[C@@H](C)[C@H](CN(C)S(=O)(=O)c1cccs1)O2 was read as PGC1a acetyl inh -4, DENV2 CPE 1, C2C12 statin -19, SIRT5 inh -2 and S100A4 MyoIIA 7.
`C[C@H](CO)N1C[C@H](C)[C@@H](CN(C)S(=O)(=O)c2cccs2)OCCCC[C@H](C)Oc2ccc(NS(=O)(=O)c3cn(C)cn3)cc2C1=O` gave PGC1a acetyl inh 1, DENV2 CPE -6, SIRT5 inh 0 and S100A4 MyoIIA -42.
Screening C[C@@H]1CN([C@H](C)CO)C(=O)c2cc(N(C)C)ccc2O[C@@H]1CN(C)C(=O)Nc1ccc2c(c1)OCO2 returned PGC1a acetyl inh -12, C2C12 statin 10, SIRT5 inh -3 and S100A4 MyoIIA 6.
For Cc1ccccc1-c1ccc(CN2C(C)C(=O)N(Cc3cn(Cc4ccco4)nn3)CCS2(=O)=O)cc1 (centres undefined) the results were PGC1a acetyl inh 0, DENV2 CPE 12, C2C12 statin 6, SIRT5 inh 0 and S100A4 MyoIIA 4.
`C[C@@H]1CN([C@@H](C)CO)S(=O)(=O)c2ccc(C#CC3CC3)cc2O[C@H]1CN(C)C` gave PGC1a acetyl inh -8, DENV2 CPE 13, C2C12 statin 15, SIRT5 inh -2 and S100A4 MyoIIA 3.
For CCN(C[C@H]1N[C@@](Cc2ccccc2)(C(=O)OC)[C@H]2C(=O)N(C)C(=O)[C@@H]12)C(=O)Nc1ccc(C(F)(F)F)cc1 the results were PGC1a acetyl inh 4, DENV2 CPE -11, C2C12 statin -1, SIRT5 inh 28* and S100A4 MyoIIA 0.
COc1ccc(O)c(/C=N/NC(=O)CN2CCS(=O)(=O)CC2)c1 was read as PGC1a acetyl inh 3, DENV2 CPE 54*, C2C12 statin -7, SIRT5 inh -6 and S100A4 MyoIIA -4.
CCCCCSc1nnc(N)s1 was read as PGC1a acetyl inh 15, DENV2 CPE 32*, SIRT5 inh -4 and S100A4 MyoIIA 1.
`CCN1[C@@H]2Cn3c(ccc(C4=CCCCC4)c3=O)[C@H]1[C@@H](C(=O)N1CCc3ccccc3C1)[C@@H]2CO` gave DENV2 CPE 7, C2C12 statin -2, SIRT5 inh -10 and S100A4 MyoIIA -3.
Screening CCCCCCCCN1C(=O)[C@H](CC(=O)NCC23CC4CC(CC(C4)C2)C3)C[C@@]2(C(=O)OCC)CCCC=C12 returned DENV2 CPE 20*, SIRT5 inh -4 and S100A4 MyoIIA 1.
C[C@@H]1CN([C@@H](C)CO)C(=O)c2cc(NC(=O)Cc3cn(C)c4ccccc34)ccc2O[C@H]1CN(C)S(=O)(=O)c1ccc(F)cc1 was read as PGC1a acetyl inh 2, DENV2 CPE 16, SIRT5 inh 0 and S100A4 MyoIIA -4.
COCC(=O)N1[C@H](CO)[C@H](c2ccccc2)C12CN(C(=O)Nc1ccccc1F)C2 was read as PGC1a acetyl inh 1, DENV2 CPE 36*, SIRT5 inh 0 and S100A4 MyoIIA 8.
`O=C(Nc1nc(-c2ccc(Br)cc2)cs1)c1cccnc1` gave PGC1a acetyl inh 1, DENV2 CPE 8, SIRT5 inh 0 and S100A4 MyoIIA 2.
`O=C(c1cccc(-c2nnc(-c3ccccc3)o2)c1)N1CCCCCC1` gave PGC1a acetyl inh 10 and C2C12 statin 8.
For COC(=O)c1ccc(CSc2nc3cc(Cl)ccc3s2)o1 the results were PGC1a acetyl inh -7 and C2C12 statin 5.
For CCOC(=O)c1c(NC(=O)/C=C/C(=O)O)sc(C)c1-c1ccc(C(C)(C)C)cc1 the results were PGC1a acetyl inh 47*, DENV2 CPE 1, SIRT5 inh 3 and S100A4 MyoIIA -1.
Screening O=C(CN1C(=O)C2CC=CCC2C1=O)Nc1nccs1 (centres undefined) returned PGC1a acetyl inh 50*.
`CC(=O)N1Cc2cc(C(=O)NCC(F)(F)F)nc(-c3cccc(-c4cc5ccccc5o4)c3)c2[C@H]1CCO` gave PGC1a acetyl inh -1, DENV2 CPE 25*!, SIRT5 inh 3 and S100A4 MyoIIA 4.
`COCCCn1cnc2oc3nc4ccccc4nc3c2c1=O` gave PGC1a acetyl inh -3 and C2C12 statin -9.
`Cc1nc(C)c(C(=O)C2=C(O)C(=O)N(CCCn3ccnc3)C2c2ccc(Cl)cc2)s1` (centres undefined) gave PGC1a acetyl inh 14 and C2C12 statin 128*.
For CN(Cc1ccccc1)C(c1ccnc2ccccc12)c1nnnn1-c1ccc2c(c1)OCCO2 (centres undefined) the results were DENV2 CPE -4, SIRT5 inh 39* and S100A4 MyoIIA -7.
For C[C@@H]1CN([C@H](C)CO)C(=O)c2cc(NC(=O)c3ccncc3)ccc2O[C@@H]1CN(C)Cc1ccccc1 the results were DENV2 CPE 14, C2C12 statin -12, SIRT5 inh -3 and S100A4 MyoIIA 4.

High-throughput results from PubChem BioAssay.
